Reference: ChEMBL document CHEMBL4376862, “Synthesis and evaluation of novel chlorophyll a derivatives as potent photosensitizers for photodynamic therapy” (Eur J Med Chem, 2020)
Active and inactive are the calls of the source. The rule behind the calls is not given here.

Tests used:
[1] = tested on: Mus musculus; assay: Phototoxicity in ICR mouse assessed as change in auricles 0.45 mg/kg, iv in presence of 10 mW/cm2 light irradiation for 10 mins upto 7 days measured after 1day of light irradiation by H and E staining based microscopic analysis; assay type: organism-based; details: in vivo
[2] = tested on: Mus musculus; assay: Phototoxicity in ICR mouse assessed as ear weight at 0.45 mg/kg, iv followed by 10 mW/cm2 light irradiation for 10 mins at 7 days after drug challenge measured after 1 day of light irradiation (13.2 +/- 1.6 mg); assay type: organism-based; details: in vivo
[3] = tested on: Mus musculus; assay: Phototoxicity in ICR mouse assessed as ear weight at 0.45 mg/kg, iv followed by 10 mW/cm2 light irradiation for 10 mins at 3 days after drug challenge measured after 1 day of light irradiation (reference value: 12.8 +/- 1.5 mg); assay type: organism-based; details: in vivo
[4] = Emission property of a compound in DMSO assessed as red shift at 5 uM on excitation with light at 410 to 415 nm by 3D fluorescence spectra analysis; assay type: physicochemical
Summary of the method: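 Stock 1 mM in DMSO, measured at […] (so in the source); excitation scanned 350–640 nm, emission 600–750 nm, 1 nm steps, room temperature, quartz cuvettes; 3D fluorescence matrix spectra recorded.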

[5] = Induction of singlet oxygen generation in DMF solution assessed as singlet oxygen quantum yield by measuring reduction in TEMP irradiated with 650 nanometer laser light in every 20 secs by ESR assay; assay type: functional
Summary of the method: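 ESR at room temperature: 9.65 GHz microwave frequency, 15 mW power, 3400–3500 G scan field, 0.8 G modulation amplitude, 15.5 s scan time, 32 scans.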

[6] = Drug uptake in human A549 cells incubated upto 24 hrs by fluorescence spectrophotometer analysis; assay type: ADME, cell-based; details: a549, 24 h
Summary of the method: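 A549 cells (F-12K, 10% FBS, 37 °C, 5% CO2) grown in 24 wells and exposed to photosensitizer for 0.5, 1, 2, 4, 8, 12 or 24 h; cells harvested by digestion, fluorescence read on a spectrophotometer.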

[7] = tested on: A549; assay: Induction of apoptosis in human A549 cells assessed as viable cells in presence of 1J/cm2 light irradiation measured after 4 hrs by annexin V-FITC and propidium iodide staining based flow cytometric analysis (reference value: 99.88%); assay type: functional
Summary of the method: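 After PDT at 1 J/cm2, A549 cells collected 4 h later, stained with annexin V-FITC and propidium iodide per kit instructions; flow cytometry with at least 10,000 events per sample.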

[8] = tested on: Cavia porcellus; assay: Phototoxicity in guinea pig assessed as change in left ear weight 4.5 mg/kg, iv followed by 10 mW/cm2 light irradiation for 10 mins measured after 1 day of light irradiation (reference value: 39.2 +/- 1.8 mg); assay type: organism-based; details: in vivo

Activity [4] [nm] | Drug uptake [6] | SMILES | Activity [1] | Activity [2] [mg] | Activity [3] [mg] | Activity [5] | Activity [7] [%] | Activity [8] [mg]
661 to 669 | Active | CCC1=C(C)c2cc3[nH]c(cc4nc(c5c6[nH]c(cc1n2)c(C)c6C(=O)C5)[C@@H](CCC(=O)NCC(=O)CCC(=O)O)[C@@H]4C)c(C)c3C(C)OCCO (stereo partly specified) | Non-Toxic | 13.4 | 13.2 | Active | 2.64 | 41.6
661 to 669 | Active | CCCCOC(C)c1c(C)c2cc3nc(c4c5[nH]c(cc6nc(cc1[nH]2)C(C)=C6CC)c(C)c5C(=O)C4)[C@@H](CCC(=O)NCC(=O)CCC(=O)O)[C@@H]3C (stereo partly specified) | Non-Toxic | 12.9 | 13.1 | Active | 3.13 | 42.3
